ChEMBL document CHEMBL1123468, “Synthesis and antiviral activity of (E)-5-(2-bromovinyl)uracil and (E)-5-(2-bromovinyl)uridine” (1986)
In brackets after ≈: the same amount, converted by molar mass. Several values for one entry are separate records, joined by “and”; a condition that tells them apart may be missing. Identical values can stand only once.

Assays:
E6SM [1] = test: The concentration required to reduce the cytopathogenicity of HSV-1 (KOS) in E6SM cell culture by 50% in presence of specified concentrations of 6-aminothymine; format: functional; details: Homo sapiens
Summary of the method: (§1)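 E6SM cultures were infected with HSV-1 strain KOS. 6-Aminothymine or benzylacyclouridine was present in the medium together with the test compound. The value is the minimum concentration giving 50% reduction of viral cytopathogenicity, scored by the earlier-described cytopathogenicity inhibition procedure.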

E6SM [2] = test: The concentration required to reduce the cytopathogenicity of HSV-1 (KOS) in E6SM cell culture by 50% in absence of dThd; format: functional; details: Homo sapiens
Summary of the method: (§2)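 E6SM cells infected with HSV-1 (KOS), with dThd added to the culture medium at the stated concentration. The value is the minimum concentration that reduces viral cytopathogenicity by 50%.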

[3] = The concentration required to reduce the cytopathogenicity of HSV-1 (KOS) in PRK cell culture by 50% in presence of specified concentrations of 6-aminothymine; format: functional, Oryctolagus cuniculus
Summary of the method: (§3)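 The cells were primary rabbit kidney (PRK) cultures infected with HSV-1 strain KOS, with 6-aminothymine co-present in the medium. The value is the minimum inhibitory concentration that reduces viral cytopathogenicity by 50%, using the previously described cytopathogenicity inhibition method.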

HeLa [4] = test: The compound was tested for its antiviral activity against HSV-1 (KOS) virus in HeLa cell line; format: functional; details: Homo sapiens
Summary of the method: (§4)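 Virus-induced cytopathogenicity in cell culture, scored microscopically. The value is the minimum concentration that cuts viral cytopathogenicity by 50%. Normal cell morphology was also checked microscopically at up to 400 μg/mL.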

HEp-2 = test: The compound was tested for its antiviral activity against HSV-1 (KOS) virus in HEp-2M cell line; format: functional; details: Homo sapiens; summary of the method: as §4
Vero = test: The compound was tested for its antiviral activity against HSV-1 (KOS) virus in vero cell line; format: functional; details: Chlorocebus sabaeus; summary of the method: as §4
E6SM [5] = test: The compound was tested for its antiviral activity against HSV-2 (G) virus in E6SM cell culture; format: functional; details: Homo sapiens; summary of the method: as §4
E6SM [6] = test: The concentration required to reduce the cytopathogenicity of HSV-1 (KOS) in E6SM cell culture by 50% in presence 0 ug/mL of 50 ug/mL of 6-aminothymine; format: functional; details: Homo sapiens
Summary of the method: (§5)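 E6SM cells infected with HSV-1 (KOS), with 6-aminothymine or benzylacyclouridine added to the medium at the stated concentration. The value is the minimum concentration that reduces viral cytopathogenicity by 50%.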

HeLa [7] = test: The concentration required to reduce the cytopathogenicity of HSV-1 (KOS) in HeLa cell culture by 50% in presence of specified concentrations of 6-aminothymine; format: functional, Homo sapiens
E6SM [8] = test: The compound was tested for its antiviral activity against HSV-1 (KOS) virus in E6SM cell culture; format: functional; details: Homo sapiens; summary of the method: as §4
E6SM [9] = test: The concentration required to reduce the cytopathogenicity of HSV-1 (KOS) in E6SM cell culture by 50% in presence of 50 ug/mL of 6-aminothymine; format: functional; details: Homo sapiens; summary of the method: as §1
E6SM [10] = test: The concentration required to reduce the cytopathogenicity of HSV-1 (KOS) in E6SM cell culture by 50% in presence of specified concentrations of benzylacyclouridine; format: functional, Homo sapiens; summary of the method: as §1
M21 [11] = test: The compound was tested for its antiviral activity against HSV-1 (KOS) virus in M-21 (GM137) cell line,; format: functional; details: Homo sapiens; summary of the method: as §4
M21 [12] = test: The compound was tested for its antiviral activity against HSV-1 (KOS) virus M-21 (GM137) cell line; format: functional; details: Homo sapiens; summary of the method: as §4
HeLa [13] = test: The concentration required to reduce the cytopathogenicity of HSV-1 (KOS) in HeLa cell culture by 50% in presence of 20 ug/mL concentrations of 6-aminothymine; format: functional; details: Homo sapiens
[14] = The concentration required to reduce the cytopathogenicity of HSV-1 (KOS) in PRK cell culture by 50% in presence of 100 ug/mL concentrations of 6-aminothymine; format: functional; details: Oryctolagus cuniculus; summary of the method: as §3
HeLa [15] = test: The concentration required to reduce the cytopathogenicity of HSV-1 (KOS) in HeLa cell culture by 50% in presence of 100 ug/mL concentrations of 6-aminothymine; format: functional; details: Homo sapiens
E6SM [16] = test: The concentration required to reduce the cytopathogenicity of HSV-1 (KOS) in E6SM cell culture by 50% in presence of 0 ug/mL concentrations of 6-aminothymine; format: functional; details: Homo sapiens; summary of the method: as §5
[17] = The concentration required to reduce the cytopathogenicity of HSV-1 (KOS) in PRK cell culture by 50% in presence of 20 ug/mL concentrations of 6-aminothymine; format: functional; details: Oryctolagus cuniculus; summary of the method: as §3
[18] = The concentration required to reduce the cytopathogenicity of HSV-1 (KOS) in PRK cell culture 0 ug/mL specified concentrations of 6-aminothymine; format: functional; details: Oryctolagus cuniculus
[19] = The concentration required to reduce the cytopathogenicity of HSV-1 (KOS) in PRK cell culture by 50% in presence of 4 ug/mL concentrations of 6-aminothymine; format: functional; details: Oryctolagus cuniculus; summary of the method: as §3
HeLa [20] = test: The concentration required to reduce the cytopathogenicity of HSV-1 (KOS) in HeLa cell culture by 50% in presence of 4 ug/mL concentrations of 6-aminothymine; format: functional; details: Homo sapiens
E6SM [21] = test: The concentration required to reduce the cytopathogenicity of HSV-1 (KOS) in E6SM cell culture by 50% in presence of 20 ug/mL concentrations of 6-aminothymine; format: functional; details: Homo sapiens; summary of the method: as §5
E6SM [22] = test: The concentration required to reduce the cytopathogenicity of HSV-1 (KOS) in E6SM cell culture by 50% in presence of 0 ug/mL concentrations of benzylacyclouridine; format: functional; details: Homo sapiens; summary of the method: as §5
E6SM [23] = test: The concentration required to reduce the cytopathogenicity of HSV-1 (KOS) in E6SM cell culture by 50% in presence of 100 ug/ml concentrations of 6-aminothymine; format: functional; details: Homo sapiens; summary of the method: as §5
E6SM [24] = test: The concentration required to reduce the cytopathogenicity of HSV-1 (KOS) in E6SM cell culture by 50% in presence of 10 ug/mL concentrations of benzylacyclouridine; format: functional, Homo sapiens; summary of the method: as §5
HeLa [25] = test: The concentration required to reduce the cytopathogenicity of HSV-1 (KOS) in HeLa cell culture by 50% in presence of 0 ug/mL concentrations of 6-aminothymine; format: functional; details: Homo sapiens
E6SM [26] = test: The concentration required to reduce the cytopathogenicity of HSV-1 (KOS) in E6SM cell culture by 50% in absence of 0 ug/mL dThd; format: functional; details: Homo sapiens; summary of the method: as §2
E6SM [27] = test: The concentration required to reduce the cytopathogenicity of HSV-1 (KOS) in E6SM cell culture by 50% in presence of 4 ug/mL concentrations of 6-aminothymine; format: functional; details: Homo sapiens; summary of the method: as §1

O=c1[nH]c(=O)n([C@H]2C[C@H](O)[C@@H](CO)O2)cc1/C=C/Br [BRIVUDINE]
MIC50 (E6SM [1]): 0.02 µg/mL | MIC50 (E6SM [2]): 0.02 µg/mL (≈ 0.06 µM) | MIC50 [3]: 0.01 µg/mL | MIC50 ([3]; Oryctolagus cuniculus, read-out: MIC50): 0.01 µg/mL | MIC50 (HeLa [4]): 0.04 µg/mL (≈ 0.12 µM) | MIC50 (HEp-2): 0.2 µg/mL (≈ 0.6 µM) | MIC50 (Vero): 0.4 µg/mL (≈ 1.2 µM) | MIC50 (E6SM [5]): 2 µg/mL (≈ 6 µM) | MIC50 (E6SM [6]): 0.02 µg/mL (≈ 0.06 µM) | MIC50 (HeLa [7]): 0.01 µg/mL and 0.02 µg/mL | MIC50 (HeLa [7]; Homo sapiens, read-out: MIC50): 0.01 µg/mL | MIC50 (E6SM [8]): 0.02 µg/mL (≈ 0.06 µM) | MIC50 (E6SM [9]): 0.01 µg/mL | MIC50 (E6SM [10]): 0.02 µg/mL | MIC50 (E6SM [10]; Homo sapiens, read-out: MIC50): 0.04 µg/mL | MIC50 (M21 [11]): 0.02 µg/mL (≈ 0.06 µM)

Oc1ncc(/C=C/Br)c(O)n1
MIC50 (M21 [12]): 1 µg/mL (≈ 4.61 µM) | MIC50 (HeLa [13]): > 200 µg/mL | MIC50 [14]: > 400 µg/mL | MIC50 (HeLa [15]): > 200 µg/mL | MIC50 (E6SM [16]): 7 µg/mL | MIC50 [17]: > 400 µg/mL | MIC50 (HeLa [4]): 2 µg/mL (≈ 9.22 µM) | MIC50 [18]: > 400 µg/mL | MIC50 [19]: > 400 µg/mL | MIC50 (HEp-2): > 200 µg/mL | MIC50 (Vero): > 400 µg/mL | MIC50 (E6SM [5]): > 400 µg/mL | MIC50 (HeLa [20]): > 200 µg/mL | MIC50 (E6SM [21]): > 400 µg/mL | MIC50 (E6SM [22]): 4 µg/mL | MIC50 (E6SM [23]): > 400 µg/mL | MIC50 (E6SM [24]): 4 µg/mL | MIC50 (E6SM [24]; Homo sapiens, read-out: MIC50): 4 µg/mL | MIC50 (HeLa [25]): 2 µg/mL | MIC50 (E6SM [26]): 7 µg/mL (≈ 32.3 µM) | MIC50 (E6SM [27]): > 400 µg/mL | MIC50 (E6SM [8]): 7 µg/mL (≈ 32.3 µM) | MIC50 (E6SM [9]): > 400 µg/mL
